Measured values as given in ChEMBL document CHEMBL1130403, “Synthesis and biological activity of novel nonnucleoside inhibitors of HIV-1 reverse transcriptase. 2-Aryl-substituted benzimidazoles” (J Med Chem, 1997).

What was measured:
[1] = molecular target: Human immunodeficiency virus type 1 reverse transcriptase (Human immunodeficiency virus 1) (UniProt Q72547); experiment: Inhibition of HIV-1 (wild type) reverse transcriptase at 10 uMol.; settings: 10 uM
Procedure, shortened: (§1)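 Purified heterodimer RT (0.015 mg/mL) incubated with or without inhibitor (10 μM) in 25 mM Tris pH 8.0, 75 mM KCl, 8 mM MgCl₂, 2 mM DTT, 0.1 mg/mL BSA, CHAPS, 0.1 units poly(rC)-oligo(dG), 0.01 mM dGTP plus [α-³⁵S]-dGTP; 30 min, 37 °C. Nucleotide incorporation expressed relative to no-inhibitor control.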

[2] = tested on: CEM-SS; experiment: In vitro 50% cellular protection of CEM-SS cells from HIV-1 induced cytopathicity.; format: functional, cell-based; settings: Homo sapiens
[3] = molecular target: Human immunodeficiency virus type 1 reverse transcriptase (Human immunodeficiency virus 1, UniProt Q72547); experiment: The quantity of compound required to reduce WT Reverse transcriptase activity by 50%
Procedure, shortened: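 RNA-dependent DNA polymerase activity of purified heterodimer RT (0.015 mg/mL) at various inhibitor concentrations; 25 mM Tris pH 8.0, 75 mM KCl, 8 mM MgCl₂, 2 mM DTT, 0.1 mg/mL BSA, CHAPS, poly(rC)-oligo(dG) template-primer, 0.01 mM dGTP with [α-³⁵S]-dGTP tracer; 30 min at 37 °C; radiolabel incorporation read.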

[4] = molecular target: Human immunodeficiency virus type 1 reverse transcriptase (Human immunodeficiency virus 1) (UniProt Q72547); experiment: Compound is evaluated for the percentage of inhibition of HIV-1 WT Reverse transcriptase at 10 uM drug concentration
Procedure, shortened: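 Purified heterodimer HIV-1 WT RT (0.015 mg/mL), RNA-dependent DNA polymerase assay; poly(rC)-oligo(dG) template-primer (0.1 units), 0.01 mM dGTP plus [α-³⁵S]-dGTP, in 25 mM Tris pH 8.0, 75 mM KCl, 8 mM MgCl₂, 2 mM DTT, 0.1 mg/mL BSA, CHAPS; 30 min, 37 °C. Nucleotide incorporation relative to no-inhibitor control gives % inhibition.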

[5] = molecular target: Human immunodeficiency virus type 1 reverse transcriptase (Human immunodeficiency virus 1) (UniProt Q72547); experiment: Compound is evaluated for the percent inhibition of HIV-1 WT Reverse transcriptase at 10 uM drug concentration; procedure, shortened: as §1

Row | inhibition [1] | EC50 [2] | Compound | also measured
1 | 12% | – | Cc1cccc2c1nc(CO)n2Cc1c(F)cccc1F | –
2 | 39% | – | Cc1cccc2c1nc(-c1c(F)cccc1F)n2S(=O)(=O)c1ccccc1 | –
3 | 71% | – | Cc1ccccc1-c1nc2ccccc2n1Cc1c(F)cccc1F | –
4 | 35% | 31.6 µM | Cc1cccc2c1nc(-c1cccnc1)n2Cc1c(F)cccc1F | –
5 | 7% | – | Fc1cccc(F)c1COCc1nc2ccccc2n1Cc1c(F)cccc1F | –
6 | 22% | – | Cc1nc2ccccc2n1Cc1c(F)cccc1F | –
7 | 52% | – | O=S(=O)(c1ccccc1)n1c(-c2c(F)cccc2F)nc2ccccc21 | –
8 | 53% | – | Cc1cccc2c1nc(C(C)C)n2Cc1c(F)cccc1F | –
9 | 40% | – | Cc1cccc2c1ncn2Cc1c(F)cccc1F | –
10 | 26% | – | Cc1cccc2c1nc(-c1ccc(C#N)cc1)n2Cc1c(F)cccc1F | –
11 | 58% | 3.16 µM | Cc1cccc2c1nc(-c1c(F)cccc1F)n2Cc1c(Cl)cccc1Cl | –
12 | 87% | 0.75 µM | Cc1cccc2c1nc(-c1c(F)cccc1F)n2Cc1ccccc1 | IC50 [3]: 1600 nM
13 | 2% | – | Cc1cccc2c1nc(-c1cccc3ccccc13)n2Cc1c(F)cccc1F | –
14 | – | 6.06 µM | Fc1cccc(F)c1Cn1c(-c2ccccc2)nc2ccccc21 | inhibition [5]: 77%; IC50 [3]: 16000 nM
15 | 8% | – | O=C(c1c(F)cccc1F)n1c(-c2c(F)cccc2F)nc2ccccc21 | –
16 | 92% | 0.44 µM | Cc1cccc2c1nc(-c1c(F)cccc1F)n2Cc1c(F)cccc1F | IC50 [3]: 200 nM
17 | 8% | – | Cc1cccc2c1nc(-c1ccc3ccccc3c1)n2Cc1c(F)cccc1F | –
18 | 36% | – | Cc1cccc2c1nc(-c1c(F)cccc1F)n2Cc1c(F)c(F)c(F)c(F)c1F | –
19 | 71% | > 32 µM | Fc1cccc(F)c1-c1nc2ccccc2n1Cc1ccccc1 | IC50 [3]: 18600 nM
20 | 43% | – | Cc1cccc2c1nc(-c1c(F)cccc1F)n2Cc1cccnc1 | –
21 | 70% | 3.5 µM | Cc1cccc2c1nc(-c1ccncc1)n2Cc1c(F)cccc1F | –

Row | Compound | inhibition [1] | EC50 [2] | also measured
22 | Cc1cccc2c1nc(C=O)n2Cc1c(F)cccc1F | 59% | – | –
23 | Fc1cccc(F)c1Cn1c(-c2c(F)cccc2F)nc2ccccc21 | 93% | 1.7 µM | IC50 [3]: 110 nM
24 | Fc1cccc(F)c1C1SCc2nc3ccccc3n21 (centres undefined) [THIAZOLOBENZIMIDAZOLE] | – | 0.52 µM | inhibition [4]: 84%; IC50 [3]: 500 nM
